ChEMBL document CHEMBL1275252, “First survey of metallo-beta-lactamases in clinical isolates of Pseudomonas aeruginosa in a German university hospital” (2010)

Experiments:
Type in all cases: functional
Pseudomonas aeruginosa [1] = experiment: Antimicrobial activity against metallo-beta-lactamase-negative Pseudomonas aeruginosa isolate PA382
Method in brief: (§1)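 MBL-negative clinical P. aeruginosa isolates with reduced imipenem susceptibility, collected at the study hospital, some from cystic fibrosis patients. Species identity was confirmed by automated Gram-negative identification card. MIC was read in μg/ml.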

Pseudomonas aeruginosa [2] = experiment: Antimicrobial activity against metallo-beta-lactamase-negative Pseudomonas aeruginosa isolate PA360; method in brief: as §1
Pseudomonas aeruginosa [3] = experiment: Antimicrobial activity against metallo-beta-lactamase-negative Pseudomonas aeruginosa isolate PA364; method in brief: as §1
Pseudomonas aeruginosa [4] = experiment: Antimicrobial activity against metallo-beta-lactamase-negative Pseudomonas aeruginosa isolate PA349; method in brief: as §1
Pseudomonas aeruginosa [5] = experiment: Antimicrobial activity against metallo-beta-lactamase-negative Pseudomonas aeruginosa isolate PA395; method in brief: as §1
Pseudomonas aeruginosa [6] = experiment: Antimicrobial activity against metallo-beta-lactamase-negative Pseudomonas aeruginosa isolate PA459; method in brief: as §1
Pseudomonas aeruginosa [7] = experiment: Antimicrobial activity against Pseudomonas aeruginosa isolate PA510 expressing VIM-2 beta-lactamase
Pseudomonas aeruginosa [8] = experiment: Antimicrobial activity against metallo-beta-lactamase-negative Pseudomonas aeruginosa isolate PA368; method in brief: as §1
Pseudomonas aeruginosa [9] = experiment: Antimicrobial activity against metallo-beta-lactamase-negative Pseudomonas aeruginosa isolate PA380; method in brief: as §1
Pseudomonas aeruginosa [10] = experiment: Antimicrobial activity against metallo-beta-lactamase-negative Pseudomonas aeruginosa isolate PA758 isolated from patient with cystic fibrosis; method in brief: as §1
Pseudomonas aeruginosa [11] = experiment: Antimicrobial activity against metallo-beta-lactamase-negative Pseudomonas aeruginosa isolate PA483
Pseudomonas aeruginosa [12] = experiment: Antimicrobial activity against metallo-beta-lactamase-negative Pseudomonas aeruginosa isolate PA479
Pseudomonas aeruginosa [13] = experiment: Antimicrobial activity against Pseudomonas aeruginosa isolate PA475 expressing VIM-2 beta-lactamase
Pseudomonas aeruginosa [14] = experiment: Antimicrobial activity against Pseudomonas aeruginosa isolate PA462 expressing VIM-2 beta-lactamase
Pseudomonas aeruginosa [15] = experiment: Antimicrobial activity against metallo-beta-lactamase-negative Pseudomonas aeruginosa isolate PA734 isolated from patient with cystic fibrosis; method in brief: as §1
Pseudomonas aeruginosa [16] = experiment: Antimicrobial activity against Pseudomonas aeruginosa PA554 expressing GIM-1 beta-lactamase
Method in brief: (§2)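 Well-characterized MBL-producing control strains from earlier studies: nine P. aeruginosa and one A. baumannii. MIC was read in μg/ml and used to set screening breakpoints for MBL producers.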

Pseudomonas aeruginosa [17] = experiment: Antimicrobial activity against Pseudomonas aeruginosa isolate PA500 expressing VIM-1 beta-lactamase
Pseudomonas aeruginosa [18] = experiment: Antimicrobial activity against metallo-beta-lactamase-negative Pseudomonas aeruginosa isolate PA370; method in brief: as §1
Pseudomonas aeruginosa [19] = experiment: Antimicrobial activity against Pseudomonas aeruginosa PA373 expressing VIM-2 beta-lactamase; method in brief: as §2
Pseudomonas aeruginosa [20] = experiment: Antimicrobial activity against metallo-beta-lactamase-negative Pseudomonas aeruginosa isolate PA346; method in brief: as §1
Pseudomonas aeruginosa [21] = experiment: Antimicrobial activity against Pseudomonas aeruginosa isolate PA465 expressing VIM-2 beta-lactamase
Pseudomonas aeruginosa [22] = experiment: Antimicrobial activity against Pseudomonas aeruginosa PA386 expressing IMP-13 beta-lactamase; method in brief: as §2
Pseudomonas aeruginosa [23] = experiment: Antimicrobial activity against Pseudomonas aeruginosa PA399 expressing VIM-2 beta-lactamase; method in brief: as §2
Pseudomonas aeruginosa [24] = experiment: Antimicrobial activity against Pseudomonas aeruginosa isolate PA481 expressing VIM-2 beta-lactamase
Pseudomonas aeruginosa [25] = experiment: Antimicrobial activity against metallo-beta-lactamase-negative Pseudomonas aeruginosa isolate PA361; method in brief: as §1
Pseudomonas aeruginosa [26] = experiment: Antimicrobial activity against metallo-beta-lactamase-negative Pseudomonas aeruginosa isolate PA460
Pseudomonas aeruginosa [27] = experiment: Antimicrobial activity against metallo-beta-lactamase-negative Pseudomonas aeruginosa isolate PA736 isolated from patient with cystic fibrosis; method in brief: as §1
Pseudomonas aeruginosa [28] = experiment: Antimicrobial activity against metallo-beta-lactamase-negative Pseudomonas aeruginosa isolate PA509
Pseudomonas aeruginosa [29] = experiment: Antimicrobial activity against metallo-beta-lactamase-negative Pseudomonas aeruginosa isolate PA362; method in brief: as §1
Pseudomonas aeruginosa [30] = experiment: Antimicrobial activity against metallo-beta-lactamase-negative Pseudomonas aeruginosa isolate PA352; method in brief: as §1
Pseudomonas aeruginosa [31] = experiment: Antimicrobial activity against metallo-beta-lactamase-negative Pseudomonas aeruginosa isolate PA340; method in brief: as §1
Pseudomonas aeruginosa [32] = experiment: Antimicrobial activity against Pseudomonas aeruginosa PA430 expressing VIM-4 beta-lactamase; method in brief: as §2
Pseudomonas aeruginosa [33] = experiment: Antimicrobial activity against metallo-beta-lactamase-negative Pseudomonas aeruginosa isolate PA376
Pseudomonas aeruginosa [34] = experiment: Antimicrobial activity against metallo-beta-lactamase-negative Pseudomonas aeruginosa isolate PA355; method in brief: as §1
Pseudomonas aeruginosa [35] = experiment: Antimicrobial activity against Pseudomonas aeruginosa isolate PA477 expressing VIM-2 beta-lactamase
Pseudomonas aeruginosa [36] = experiment: Antimicrobial activity against metallo-beta-lactamase-negative Pseudomonas aeruginosa isolate PA356; method in brief: as §1
Pseudomonas aeruginosa [37] = experiment: Antimicrobial activity against Pseudomonas aeruginosa PA552 expressing IMP-1 beta-lactamase; method in brief: as §2
Acinetobacter baumannii = experiment: Antimicrobial activity against Acinetobacter baumannii AB551 expressing SIM-1 beta-lactamase; method in brief: as §2
Pseudomonas aeruginosa [38] = experiment: Antimicrobial activity against metallo-beta-lactamase-negative Pseudomonas aeruginosa isolate PA350; method in brief: as §1
Pseudomonas aeruginosa [39] = experiment: Antimicrobial activity against Pseudomonas aeruginosa PA550 expressing VIM-1 beta-lactamase; method in brief: as §2
Pseudomonas aeruginosa [40] = experiment: Antimicrobial activity against metallo-beta-lactamase-negative Pseudomonas aeruginosa isolate PA494
Pseudomonas aeruginosa [41] = experiment: Antimicrobial activity against metallo-beta-lactamase-negative Pseudomonas aeruginosa isolate PA381; method in brief: as §1
Pseudomonas aeruginosa [42] = experiment: Antimicrobial activity against Pseudomonas aeruginosa PA431 expressing IMP-1 beta-lactamase; method in brief: as §2
Pseudomonas aeruginosa [43] = experiment: Antimicrobial activity against metallo-beta-lactamase-negative Pseudomonas aeruginosa isolate PA342; method in brief: as §1
Pseudomonas aeruginosa [44] = experiment: Antimicrobial activity against Pseudomonas aeruginosa isolate PA399 expressing VIM-2 beta-lactamase
Pseudomonas aeruginosa [45] = experiment: Antimicrobial activity against metallo-beta-lactamase-negative Pseudomonas aeruginosa isolate PA377; method in brief: as §1
Pseudomonas aeruginosa [46] = experiment: Antimicrobial activity against Pseudomonas aeruginosa isolate PA469 expressing VIM-2 beta-lactamase
Pseudomonas aeruginosa [47] = experiment: Antimicrobial activity against metallo-beta-lactamase-negative Pseudomonas aeruginosa isolate PA774 isolated from patient with cystic fibrosis; method in brief: as §1
Pseudomonas aeruginosa [48] = experiment: Antimicrobial activity against Pseudomonas aeruginosa PA553 expressing SPM-1 beta-lactamase; method in brief: as §2
Pseudomonas aeruginosa [49] = experiment: Antimicrobial activity against metallo-beta-lactamase-negative Pseudomonas aeruginosa isolate PA507; method in brief: as §1
Pseudomonas aeruginosa [50] = experiment: Antimicrobial activity against metallo-beta-lactamase-negative Pseudomonas aeruginosa isolate PA339; method in brief: as §1
Pseudomonas aeruginosa [51] = experiment: Antimicrobial activity against metallo-beta-lactamase-negative Pseudomonas aeruginosa isolate PA341; method in brief: as §1

Measured: MIC

CC(C)(O/N=C(\C(=O)N[C@@H]1C(=O)N2C(C(=O)[O-])=C(C[n+]3ccccc3)CS[C@H]12)c1csc(N)n1)C(=O)O [CEFTAZIDIME]
32 mg/L: Pseudomonas aeruginosa [6] | Pseudomonas aeruginosa [26] | Pseudomonas aeruginosa [28] | Pseudomonas aeruginosa [29] | Pseudomonas aeruginosa [40] | Pseudomonas aeruginosa [49]
8 mg/L: Pseudomonas aeruginosa [4] | Pseudomonas aeruginosa [18] | Pseudomonas aeruginosa [45] | Pseudomonas aeruginosa [50]
16 mg/L: Pseudomonas aeruginosa [2] | Pseudomonas aeruginosa [33]
4 mg/L: Pseudomonas aeruginosa [1] | Pseudomonas aeruginosa [3] | Pseudomonas aeruginosa [8] | Pseudomonas aeruginosa [9] | Pseudomonas aeruginosa [10] | Pseudomonas aeruginosa [15] | Pseudomonas aeruginosa [20] | Pseudomonas aeruginosa [30] | Pseudomonas aeruginosa [31] | Pseudomonas aeruginosa [34] | Pseudomonas aeruginosa [36] | Pseudomonas aeruginosa [38] | Pseudomonas aeruginosa [41] | Pseudomonas aeruginosa [43]
≥ 64 mg/L: all other assays above

C[C@@H](O)[C@H]1C(=O)N2C(C(=O)O)=C(SCCNC=N)C[C@H]12 [IMIPENEM ANHYDROUS]
8 mg/L: Pseudomonas aeruginosa [2] | Pseudomonas aeruginosa [3] | Pseudomonas aeruginosa [9] | Pseudomonas aeruginosa [12] | Pseudomonas aeruginosa [27] | Pseudomonas aeruginosa [29] | Pseudomonas aeruginosa [31] | Pseudomonas aeruginosa [42]
not listed: Pseudomonas aeruginosa [49]
≥ 16 mg/L: all other assays above
